Data reported in ChEMBL document CHEMBL1132135, “Potent, orally absorbed glucagon receptor antagonists” (Bioorg Med Chem Lett, 1999).

How the values were obtained:
Glucagon receptor [1] = molecular target: T1, Glucagon receptor (Mus musculus, UniProt Q61606); assay: Binding affinity towards glucagon receptor determined by reduction in binding of [125I]glucagon to the murine glucagon receptor (GGR) expressed on CHO cells in absence of Mg+2; format: cell-based
[2] = molecular target: Glucagon receptor (Mus musculus) (UniProt Q61606); assay: (§1) Binding affinity towards glucagon receptor determined by reduction in binding of 125 I-glucagon to the murine glucagon receptor (mGLUR) expressed on CHO cells in presence of Mg+2 at 1 uM; format: cell-based
Sequence of Glucagon receptor (Mus musculus) (Q61606 whole entry): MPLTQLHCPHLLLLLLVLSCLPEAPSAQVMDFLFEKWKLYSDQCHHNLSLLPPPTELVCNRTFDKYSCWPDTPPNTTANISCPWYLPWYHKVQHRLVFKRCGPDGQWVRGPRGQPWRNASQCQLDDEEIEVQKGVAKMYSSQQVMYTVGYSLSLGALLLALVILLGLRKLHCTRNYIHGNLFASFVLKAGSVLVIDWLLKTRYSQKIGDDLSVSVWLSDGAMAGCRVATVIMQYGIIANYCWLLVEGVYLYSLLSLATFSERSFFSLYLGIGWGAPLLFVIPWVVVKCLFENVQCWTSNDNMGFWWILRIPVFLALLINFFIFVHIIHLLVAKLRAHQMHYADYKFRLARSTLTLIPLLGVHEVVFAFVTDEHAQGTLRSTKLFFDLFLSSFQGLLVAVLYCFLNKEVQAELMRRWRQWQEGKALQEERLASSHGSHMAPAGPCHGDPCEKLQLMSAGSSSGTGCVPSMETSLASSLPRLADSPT

Glucagon receptor [3] = molecular target: T2, Glucagon receptor (Homo sapiens, UniProt P47871); assay: biochemical; format: cell-based, CHO
T2 sequence (P47871 whole entry): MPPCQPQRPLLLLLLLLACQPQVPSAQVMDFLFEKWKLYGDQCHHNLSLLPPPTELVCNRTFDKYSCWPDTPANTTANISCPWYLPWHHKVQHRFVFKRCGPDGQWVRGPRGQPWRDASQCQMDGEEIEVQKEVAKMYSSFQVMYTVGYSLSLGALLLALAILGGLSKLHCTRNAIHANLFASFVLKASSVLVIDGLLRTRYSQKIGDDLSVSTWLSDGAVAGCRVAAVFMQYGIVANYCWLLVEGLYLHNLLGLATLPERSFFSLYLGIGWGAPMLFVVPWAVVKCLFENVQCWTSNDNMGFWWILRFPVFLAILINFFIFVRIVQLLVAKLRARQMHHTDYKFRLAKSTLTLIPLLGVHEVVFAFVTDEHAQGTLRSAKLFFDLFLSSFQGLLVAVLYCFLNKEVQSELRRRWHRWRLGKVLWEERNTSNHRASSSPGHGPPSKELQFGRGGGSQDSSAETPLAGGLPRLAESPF

Glucagon receptor [4] = molecular target: T2, Glucagon receptor; assay: Binding affinity towards glucagon receptor determined by reduction in binding of [125I]glucagon to the human glucagon receptor (GGR) expressed on CHO cells in presence of Mg+2; format: cell-based
How it was run: (§2)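 Radioligand binding to the glucagon receptor was run with 5 mM Mg2+ added, described as a physiological concentration.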

[5] = molecular target: Mitogen-activated protein kinase 14 (Homo sapiens, UniProt Q16539); assay: Inhibitory activity against p38-alpha kinase
Sequence of Mitogen-activated protein kinase 14 (Q16539 whole entry): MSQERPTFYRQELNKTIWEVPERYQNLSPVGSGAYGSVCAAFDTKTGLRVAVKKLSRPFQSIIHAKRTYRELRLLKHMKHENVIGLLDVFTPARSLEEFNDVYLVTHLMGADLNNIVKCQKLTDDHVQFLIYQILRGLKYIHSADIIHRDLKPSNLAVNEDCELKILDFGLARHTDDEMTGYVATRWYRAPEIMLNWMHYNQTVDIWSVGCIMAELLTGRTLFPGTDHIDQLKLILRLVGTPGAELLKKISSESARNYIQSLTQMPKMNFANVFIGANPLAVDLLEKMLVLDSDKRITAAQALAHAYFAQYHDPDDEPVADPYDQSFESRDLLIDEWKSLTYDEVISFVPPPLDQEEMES

[6] = Selectivity ratio between the binding value of human glucagon receptor (GGR) with Mg+2 and the value of p38 kinase
[7] = molecular target: Glucagon receptor (Mus musculus) (UniProt Q61606); assay: (§3) Binding affinity towards glucagon receptor determined by reduction in binding of 125 I-glucagon to the murine glucagon receptor (mGLUR) expressed on CHO cells in presence of Mg+2; format: cell-based; details: concentration not given here; how it was run: as §2
Glucagon receptor [8] = molecular target: T2, Glucagon receptor; assay: Binding affinity towards glucagon receptor determined by reduction in binding of 125 I-glucagon to the human glucagon receptor (hGLUR) expressed on CHO cells in absence of Mg+2 at 2 uM; format: cell-based
Glucagon receptor [9] = molecular target: T1, Glucagon receptor; assay: as §3; format: cell-based
How it was run: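 Mg2+ added at 5 mM, a physiological level, to the binding medium. IC50 reported in µM, with the number of determinations noted; where no IC50 was reached, percent inhibition is given at a single tested concentration.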

[10] = Inhibition of p38 kinase at 10 uM
[11] = Inhibition of p38 kinase at 2 uM
Glucagon receptor [12] = molecular target: T1, Glucagon receptor; assay: as §1; format: cell-based
[13] = Inhibition of p38 kinase; details: concentration not given here
[14] = Inhibition of p38 kinase at 40 uM
Glucagon receptor [15] = molecular target: T1, Glucagon receptor; assay: Binding affinity towards glucagon receptor determined by reduction in binding of 125 I-glucagon to the murine glucagon receptor (mGLUR) expressed on CHO cells in presence of Mg+2 at 3 uM
[16] = molecular target: Glucagon receptor (Mus musculus) (UniProt Q61606); assay: Binding affinity towards glucagon receptor determined by reduction in binding of 125 I-glucagon to the murine glucagon receptor (mGLUR) expressed on CHO cells in presence of Mg+2 at 3 uM; format: cell-based
[17] = Inhibition of p38 kinase at 1 uM
[18] = Inhibition of p38 kinase at 5 uM

T1 sequence (Q61606 whole entry): as the sequence (Q61606 whole entry) above

Compound	IC50 (Glucagon receptor [1])	IC50 (Glucagon receptor [3])	IC50 (Glucagon receptor [4])	IC50 [5]	Ratio [6]	also measured
Fc1ccc(-c2cc(-c3cccc(Cl)c3)[nH]c2-c2ccncc2)cc1	460 nM	40 nM	990 nM	420 nM	2.3	inhibition [2]: 28%
Fc1ccc(-c2cc[nH]c2-c2ccncc2)cc1	–	> 3000 nM	> 3000 nM	160 nM	> 18	–
COc1cccc(-c2cc(-c3ccc(Cl)cc3)[nH]c2-c2ccncc2)c1	–	60 nM	450 nM	420 nM	1.1	–
Clc1ccc(-c2cc(-c3ccccc3)c(-c3ccncc3)[nH]2)cc1	–	60 nM	380 nM	210 nM	1.8	–
CC(C)COc1ccccc1-c1cc(-c2ccc(Cl)cc2)[nH]c1-c1ccncc1	150 nM	3 nM	200 nM	3760 nM	0.05	inhibition [7]: 17%
CSc1ccc(-c2cc(-c3ccncc3)c(-c3ccc(F)cc3)[nH]2)cc1	–	–	–	44 nM	–	inhibition (Glucagon receptor [8]): 0%
CCCOc1ccc(Cl)cc1-c1cc(-c2ccc(Cl)cc2)[nH]c1-c1ccncc1	50 nM	6 nM	170 nM	–	–	IC50 (Glucagon receptor [9]): 1000 nM; inhibition [10]: 31%
CSc1ccc(-c2cc(-c3ccc(F)cc3)c(-c3ccncc3)[nH]2)cc1	–	290 nM	–	1230 nM	–	–
C[S+]([O-])c1ccc(-c2nc(-c3ccc(F)cc3)c(-c3ccncc3)[nH]2)cc1 (stereo not given) [SB-203580]	–	–	–	–	–	inhibition (Glucagon receptor [8]): 18%; IC50 [11]: 37 nM
O=[N+]([O-])c1ccc(-c2cc(-c3ccc(F)cc3)c(-c3ccncc3)[nH]2)cc1	–	360 nM	–	50 nM	–	–
C[S+]([O-])c1ccc(-c2cc(-c3ccc(F)cc3)c(-c3ccncc3)[nH]2)cc1 (stereo not given)	–	1100 nM	–	670 nM	–	–
CN1CCC(c2cc(-c3ccc(F)cc3)c(-c3ccncc3)[nH]2)CC1	–	–	–	20 nM	> 130	inhibition (Glucagon receptor [8]): 7%
Fc1ccc(-c2cc(-c3ccc(F)cc3)c(-c3ccncc3)[nH]2)cc1	430 nM	90 nM	350 nM	340 nM	1	Inhibition (Glucagon receptor [12]): 7%
CCCOc1cccc(OCCC)c1-c1cc(-c2ccc(Cl)cc2)[nH]c1-c1ccncc1	670 nM	40 nM	290 nM	–	–	IC50 (Glucagon receptor [9]): > 3000 nM; inhibition [13]: 5%
O=C(OCc1ccccc1)c1cc(-c2ccc(Cl)cc2)[nH]c1-c1ccncc1	800 nM	60 nM	1300 nM	–	–	inhibition [2]: 8%; inhibition [14]: 69%
Clc1ccc(-c2cc(-c3ccc(Br)cc3)c(-c3ccncc3)[nH]2)cc1	–	140 nM	2300 nM	300 nM	7.6	–
C[S+]([O-])c1ccc(-c2cc(-c3ccncc3)c(-c3ccc(F)cc3)[nH]2)cc1 (stereo not given)	–	–	–	5.3 nM	–	inhibition (Glucagon receptor [8]): 31%
CCOC(=O)c1cc(-c2ccc(Cl)cc2)[nH]c1-c1ccncc1	500 nM	90 nM	400 nM	> 1000 nM	–	IC50 (Glucagon receptor [9]): > 3000 nM
CCc1ccc(-c2cc(-c3ccc(F)cc3)c(-c3ccncc3)[nH]2)cc1	–	370 nM	–	1360 nM	–	–
Clc1ccc(-c2cc(-c3ccc(Cl)cc3)c(-c3ccncc3)[nH]2)cc1	220 nM	190 nM	810 nM	160 nM	5	Inhibition (Glucagon receptor [15]): 42%
Fc1ccc(-c2cc(-c3ccccc3)[nH]c2-c2ccncc2)cc1	2700 nM	390 nM	–	800 nM	–	–
Fc1ccc(-c2cc(-c3ccc(Cl)cc3)[nH]c2-c2ccncc2)cc1	200 nM	80 nM	800 nM	1400 nM	0.57	inhibition [2]: 43%
CC(C)Oc1ccccc1-c1cc(-c2ccc(Cl)cc2)[nH]c1-c1ccncc1	700 nM	30 nM	910 nM	5540 nM	0.16	IC50 (Glucagon receptor [9]): > 1000 nM
Clc1ccc(-c2cc(-c3ccccc3Br)c(-c3ccncc3)[nH]2)cc1	–	26 nM	2300 nM	1000 nM	2.3	–

Compound	IC50 (Glucagon receptor [1])	IC50 (Glucagon receptor [3])	IC50 (Glucagon receptor [4])	IC50 [5]	Ratio [6]	also measured
O=C(O)c1cc(-c2ccc(Cl)cc2)[nH]c1-c1ccncc1	–	> 3000 nM	–	> 1000 nM	–	–
CCOc1ccccc1-c1cc(-c2ccc(Cl)cc2)[nH]c1-c1ccncc1	340 nM	40 nM	500 nM	14200 nM	0.03	inhibition [7]: 22%
CCCOc1ccccc1-c1cc(-c2ccc(Cl)cc2)[nH]c1-c1ccncc1	30 nM	8 nM	140 nM	2840 nM	0.05	IC50 (Glucagon receptor [9]): 700 nM
CCOC(=O)c1ccc(-c2cc(-c3ccc(F)cc3)c(-c3ccncc3)[nH]2)cc1	–	850 nM	–	260 nM	–	–
O=C(O)c1ccc(-c2cc(-c3ccc(F)cc3)c(-c3ccncc3)[nH]2)cc1	–	> 3000 nM	–	90 nM	–	–
CCCCCCOc1ccccc1-c1cc(-c2ccc(Cl)cc2)[nH]c1-c1ccncc1	340 nM	40 nM	500 nM	2680 nM	0.18	inhibition [2]: 22%
Fc1ccc(-c2cc(C3CCCCC3)[nH]c2-c2ccncc2)cc1	> 1000 nM	90 nM	490 nM	180 nM	2.7	IC50 (Glucagon receptor [9]): > 1000 nM
Clc1ccc(-c2cc(C3CCCCC3)c(-c3ccncc3)[nH]2)cc1	60 nM	100 nM	> 3000 nM	> 10000 nM	–	IC50 (Glucagon receptor [9]): > 3000 nM
C=CCOc1ccccc1-c1cc(-c2ccc(Cl)cc2)[nH]c1-c1ccncc1	270 nM	17 nM	260 nM	4740 nM	0.05	inhibition [16]: 50%
COc1ccccc1-c1cc(-c2ccc(Cl)cc2)[nH]c1-c1ccncc1	400 nM	70 nM	500 nM	2650 nM	0.18	inhibition [7]: 6%
O=C(NCc1ccccc1)c1cc(-c2ccc(Cl)cc2)[nH]c1-c1ccncc1	–	> 3000 nM	–	–	–	inhibition [17]: 0%
CC(C)(C)c1ccc(-c2cc(-c3ccc(F)cc3)c(-c3ccncc3)[nH]2)cc1	–	850 nM	–	> 10000 nM	–	–
Cc1ccc(-c2cc(-c3ccc(F)cc3)c(-c3ccncc3)[nH]2)cc1	–	250 nM	2200 nM	1690 nM	1.3	–
COc1ccc(-c2cc(-c3ccc(Cl)cc3)[nH]c2-c2ccncc2)cc1	240 nM	100 nM	1600 nM	1150 nM	1.4	inhibition [2]: 16%
Nc1ccc(-c2cc(-c3ccc(F)cc3)c(-c3ccncc3)[nH]2)cc1	–	1400 nM	–	190 nM	–	–
CCCCOc1ccccc1-c1cc(-c2ccc(Cl)cc2)[nH]c1-c1ccncc1	80 nM	10 nM	180 nM	–	–	IC50 (Glucagon receptor [9]): 1200 nM; inhibition [17]: 16%
CCCOc1cc(Br)ccc1-c1cc(-c2ccc(Cl)cc2)[nH]c1-c1ccncc1	49 nM	4 nM	130 nM	–	–	IC50 (Glucagon receptor [9]): 830 nM
COc1ccc(-c2cc(-c3ccc(F)cc3)c(-c3ccncc3)[nH]2)cc1	–	590 nM	–	2800 nM	–	–
CCCNc1ccccc1-c1cc(-c2ccc(Cl)cc2)[nH]c1-c1ccncc1	440 nM	20 nM	270 nM	–	–	IC50 (Glucagon receptor [9]): > 3000 nM; inhibition [18]: 52%
Cc1cc(-c2ccc(F)cc2)c(-c2ccncc2)[nH]1	–	> 3000 nM	–	320 nM	> 9	–
Fc1ccc(-c2cc(-c3ccc(Cl)cc3Cl)[nH]c2-c2ccncc2)cc1	340 nM	40 nM	950 nM	420 nM	2.2	inhibition [2]: 13%
N#Cc1ccc(-c2cc(-c3ccc(F)cc3)c(-c3ccncc3)[nH]2)cc1	230 nM	140 nM	4900 nM	50 nM	102	inhibition [16]: 42%
CC(C)c1cc(-c2ccc(Cl)cc2)[nH]c1-c1ccncc1	60 nM	32 nM	110 nM	> 10000 nM	–	IC50 (Glucagon receptor [9]): > 3000 nM
Clc1ccc(-c2ccc(-c3ccncc3)[nH]2)cc1	700 nM	140 nM	> 3000 nM	> 10000 nM	–	IC50 (Glucagon receptor [9]): > 3000 nM
